In ChEMBL document CHEMBL4312027, “Synthesis, characterization, and biological activity of a triphenylphosphonium-containing imidazolium salt against select bladder cancer cell lines” (Eur J Med Chem, 2020):
The source made the active and inactive calls. The rule behind the calls is not given here.

Columns and labels:
A549 = assay: Growth inhibition of human A549/ATCC cells assessed as growth percent at 10 uM incubated for 48 hrs by sulforhodamine B assay relative to control; type: functional; conditions: A549, 48 h, read-out: Activity
J82 [1] = assay: Cell cycle arrest in human J82 cells assessed as increase in cell accumulation at sub-G1 phase at 250 to 500 uM incubated for 1 hr measured after culturing in normal medium for 24 hrs by propidium iodide/RNase staining based FACScan flow cytometry analysis; type: functional
Outline: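 Seeded at 300,000 cells/well in triplicate per treatment; 24 h later exposed to 250 or 500 μM or vehicle for 1 h. After 24 h in normal media, media plus cells were collected, washed, fixed in cold 70% ethanol (4 °C, 30 min), treated with phosphate citric acid buffer, stained with PI/RNase and gated for sub-G1 by flow cytometry.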

COLO 205 = assay: Growth inhibition of human COLO205 cells assessed as growth percent at 10 uM incubated for 48 hrs by sulforhodamine B assay relative to control; type: functional; conditions: COLO 205, 48 h, read-out: Activity
IGROV-1 = assay: Growth inhibition of human IGROV1 cells assessed as growth percent at 10 uM incubated for 48 hrs by sulforhodamine B assay relative to control; type: functional; conditions: IGROV-1, 48 h, read-out: Activity
RT-112 [2] = assay: Induction of apoptosis in human RT112 cells assessed as caspase 9 cleavage at 250 to 500 uM incubated for 1 hr and measured at 24 hrs after treatment by Western blot analysis; type: functional, cell-based
Outline: (§1)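 RT112 seeded 300,000/well; after 24 h, 250 or 500 μM or vehicle. Cells plus floating debris harvested immediately or 24 h after treatment, lysed in RIPA with protease inhibitors. About 30 μg protein heated 10 min at 95 °C with DTT, run on SDS-PAGE. Immunoblotted for PARP and caspase 9, Ran as loading control, ECL detection.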

RT-4 [3] = assay: Growth inhibition of human RT4 cells at 500 uM measured after 1 hr by Celltiter-Glo luminescent cell viability assay relative to control; type: functional; conditions: RT-4, 1 h, read-out: GI
Outline: (§2)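 Cells seeded 10000/well, 24 h, then exposed in ATCC-recommended medium to 62.5–2000 μM (two-fold steps) or vehicle for the set time (5–60 min), then normal medium. After 24 h, plates equilibrated 30 min at room temperature, CellTiter-Glo added, 2 min at room temperature, luminescence read. Survival relative to vehicle control; quadruplicate.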

Mus musculus = assay: Induction of urothelium exfoliation in anesthetized female mouse model assessed as effect on urothelial layer thickening at 750 to 1500 uM administered via intravesical instillation after bladder evacuation treated for 1 hr followed by repetition of the treatment after 24 hrs and measured at 24 hrs after final treatment by hematoxylin and eosin staining based analysis; type: organism-based; conditions: in vivo, other
Outline: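 Female mice anesthetized, 1–3% isoflurane. Bladder evacuated, then 100 μL of 750 or 1500 μM in 10% DMSO/PBS (or vehicle) instilled by 24G angiocatheter. Catheter left in place for a 1 h dwell. Repeated after 24 h; mice sacrificed 24 h after final dose. Bladder histology read for urothelial height and layers.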

786-0 = assay: Growth inhibition of human 786-0 cells assessed as growth percent at 10 uM incubated for 48 hrs by sulforhodamine B assay relative to control; type: functional; conditions: 786-0, 48 h, read-out: Activity
NCI-H460 = assay: Growth inhibition of human NCI-H460 cells assessed as growth percent at 10 uM incubated for 48 hrs by sulforhodamine B assay relative to control; type: functional; conditions: NCI-H460, 48 h, read-out: Activity
OVCAR-8 = assay: Growth inhibition of human OVCAR8 cells assessed as growth percent at 10 uM incubated for 48 hrs by sulforhodamine B assay relative to control; type: functional; conditions: OVCAR-8, 48 h, read-out: Activity
SK-OV-3 = assay: Growth inhibition of human SKOV3 cells assessed as growth percent at 10 uM incubated for 48 hrs by sulforhodamine B assay relative to control; type: functional; conditions: SK-OV-3, 48 h, read-out: Activity
OVCAR-4 = assay: Growth inhibition of human OVCAR4 cells assessed as growth percent at 10 uM incubated for 48 hrs by sulforhodamine B assay relative to control; type: functional; conditions: OVCAR-4, 48 h, read-out: Activity
RT-4 [4] = assay: Growth inhibition of human RT4 cells at 250 uM measured after 5 to 60 mins by Celltiter-Glo luminescent cell viability assay; type: functional, cell-based; outline: as §2
RT-112 [5] = assay: Mito-toxicity in mitochondria isolated from human RT112 cells assessed as increase in cytochrome C release at 200 uM incubated for 1 hr and measured after 4 hrs incubation in preservative buffer by Western blot analysis; type: functional
Outline: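 Mitochondria isolated from 20 million RT112 cells with a kit. Exposed to 200 μM, 100 μM CCCP or 10% DMSO for 1 h at 37 °C, then kept in mitochondria preservative buffer at 37 °C. Spun after 1 h and 4 h into supernatant and pellet; pellet lysed. Cytochrome c in each fraction detected by western blot.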

HT-29 = assay: Growth inhibition of human HT-29 cells assessed as growth percent at 10 uM incubated for 48 hrs by sulforhodamine B assay relative to control; type: functional; conditions: HT-29, 48 h, read-out: Activity
UMUC3 = assay: Growth inhibition of human UM-UC-3 cells measured after 1 hr by Celltiter-Glo luminescent cell viability assay; type: functional; conditions: UMUC3, 1 h; outline: as §2
T47D = assay: Growth inhibition of human T47D cells assessed as growth percent at 10 uM incubated for 48 hrs by sulforhodamine B assay relative to control; type: functional; conditions: read-out: Activity
SF-539 = assay: Growth inhibition of human SF539 cells assessed as growth percent at 10 uM incubated for 48 hrs by sulforhodamine B assay relative to control; type: functional; conditions: SF-539, 48 h, read-out: Activity
RT-112 [6] = assay: Growth inhibition of human RT112 cells at 500 uM by Celltiter-Glo luminescent cell viability assay; type: functional, cell-based; conditions: TDE = time-dependent effect; outline: as §2
RT-112 [7] = assay: Induction of apoptosis in human RT112 cells assessed as caspase 9 cleavage at 500 uM incubated for 1 hr and measured immediately after treatment by Western blot analysis; type: functional, cell-based; outline: as §1
RT-112 [8] = assay: Growth inhibition of human RT112 cells at 1000 uM measured after 5 mins by Celltiter-Glo luminescent cell viability assay; type: functional, cell-based; outline: as §2
RT-112 [9] = assay: Induction of apoptosis in human RT112 cells assessed as increase in PARP cleavage at 500 uM incubated for 1 hr and measured immediately after treatment by Western blot analysis; type: functional, cell-based; outline: as §1
J82 [10] = assay: Anticlonogenic activity against human J82 cells assessed as decrease in colony formation at 250 to 500 uM incubated for 1 hr measured after culturing in normal medium for 10 days by crystal violet staining assay; type: functional, cell-based
Outline: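 Cells seeded at 500/well, treated 24 h later with 250 or 500 μM drug or vehicle for 1 h. Cells were then grown in normal media for 10 days, stained with 0.5% crystal violet in 20% MeOH/water at 4 °C for 5 min, washed, dried and imaged. Run in triplicate.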

UO-31 = assay: Growth inhibition of human UO31 cells assessed as growth percent at 10 uM incubated for 48 hrs by sulforhodamine B assay relative to control; type: functional; conditions: UO-31, 48 h, read-out: Activity
NCI-H23 = assay: Growth inhibition of human NCI-H23 cells assessed as growth percent at 10 uM incubated for 48 hrs by sulforhodamine B assay relative to control; type: functional; conditions: NCI-H23, 48 h, read-out: Activity

`[Br-].[Br-].c1ccc([P+](CCCc2n(Cc3ccc4ccccc4c3)c3ccccc3[n+]2Cc2ccc3ccccc3c2)(c2ccccc2)c2ccccc2)cc1` was tested, and the growth at 10 µM (A549) was 80.2%, the Activity (J82 [1]) was “Active” and the growth at 10 µM (COLO 205) was 44.7%. For the same compound, the growth at 10 µM (IGROV-1) was 20.8%, the Activity (RT-112 [2]) was “inactive” and the inhibition of growth at 500 µM (RT-4 [3]) was 100%. The Activity (Mus musculus) was “Non-Toxic”, the growth at 10 µM (786-0) was 70.8% and the growth at 10 µM (NCI-H460) was 34.8%. It also gave a growth at 10 µM (OVCAR-8) of 70.2%, a growth at 10 µM (SK-OV-3) of 84.5% and a growth at 10 µM (OVCAR-4) of 74.4%. For the same compound, the “growth inhibition (GI)” value (RT-4 [4]) was “Active”, the Activity (RT-112 [5]) was “Active” and the growth at 10 µM (HT-29) was 23.9%. It also gave a GI50 (UMUC3) of 80 µM, a growth at 10 µM (T47D) of 56.9% and a growth at 10 µM (SF-539) of 36.8%. The “growth inhibition (GI)” value (RT-112 [6]) was “Tde”, the Activity (RT-112 [7]) was “inactive” and the “growth inhibition (GI)” value (RT-112 [8]) was “Active”. The Activity (RT-112 [9]) was “Active”, the inhibition (J82 [10]) was “Active” and the growth at 10 µM (UO-31) was 61.2%. For the same compound, the growth at 10 µM (NCI-H23) was 44%.
